From ChEMBL document CHEMBL1122545, “N2-(4-Substituted-2,6-dichlorophenyl)-N1,N1-dimethylformamidines as antihypertensive and diuretic agents” (J Med Chem, 1984)
“And” between values parts separate entries of the source, which are not always exact repeats. Equal entries are not always repeated. One block for each compound: values may come before it.

How the values were obtained:
[1] = test system: Rattus norvegicus; assay: Antihypertensive activity in SH rats, and mean arterial blood pressure was reported at a dose of 25 mg/Kg; assay type: functional, Artery
Summary of the method: (§1)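 Male SH rats (Okamoto strain), 16 weeks old, dosed orally by gavage with compound dispersed in 3% starch in normal saline at 2 mL/kg. Oral normal saline load, then individual metabolism cages; 0-5 h urine collected, Na+ and K+ measured by flame photometry. Rats redosed at 24 h without the saline load. MABP and HR taken by femoral arterial puncture under local anesthetic 4 h after the second dose.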

[2] = Diuretic activity was determined expressed as Na+(sodium) excreted in milli equivalents was reported for a duration of 5 hours after administration of a dose of 25 mg/Kg; assay type: ADME, Urine; conditions: in vivo; summary of the method: as §1
[3] = test system: Rattus norvegicus; assay: Antihypertensive activity determined as heart rate in SH rats, was reported at a dose of 10 mg/Kg; assay type: functional; summary of the method: as §1
[4] = Diuretic activity was determined expressed as volume of urine excreted in mL was reported at a dose of 10 mg/Kg; assay type: ADME; conditions: in vivo; summary of the method: as §1
[5] = test system: Rattus norvegicus; assay: Diuretic activity was determined in SH rats expressed as K(+) (potassium) excreted in milli equivalents was reported for a duration of 5 hours after administration of a dose of 25 mg/Kg.; assay type: ADME, organism-based, Urine; conditions: in vivo; summary of the method: as §1
[6] = test system: Rattus norvegicus; assay: Antihypertensive activity determined as heart rate in SH rats, was reported at a dose of 25 mg/Kg; assay type: functional; summary of the method: as §1
[7] = Diuretic activity was determined expressed as volume of urine excreted in mL was reported at a dose of 25 mg/Kg; assay type: ADME; conditions: in vivo; summary of the method: as §1
[8] = test system: Rattus norvegicus; assay: Diuretic activity was determined in SH rats expressed as K(+) (potassium) excreted in milli equivalents was reported for a duration of 5 hours after administration of a dose of 10 mg/Kg.; assay type: ADME, organism-based, Urine; conditions: in vivo; summary of the method: as §1
[9] = Diuretic activity was determined expressed as Na+(sodium) excreted in milli equivalents was reported for a duration of 5 hours after administration of a dose of 10 mg/Kg; assay type: ADME, Urine; conditions: in vivo; summary of the method: as §1
[10] = test system: Rattus norvegicus; assay: Antihypertensive activity in SH rats, and mean arterial blood pressure was reported at a dose of 10 mg/Kg; assay type: functional, Artery; summary of the method: as §1
[11] = test system: Canis familiaris; assay: Antihypertensive activity in renal hypertensive dogs and maximal fall in mean arterial blood pressure (MABP) was reported at a time duration of 1 hour after peroral administration of 0.3 mg/Kg.; assay type: functional, Canis lupus familiaris, Artery
Summary of the method: (§2)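 Chronic phase two kidney-one clip Goldblatt renal hypertensive dogs from a standing colony, habituated to the procedure, dosed orally. Arterial blood pressure and heart rate taken by arterial puncture before dosing and repeated at 1, 3 and 5 h after dosing over a 6-h postdosing interval. Maximal falls in MABP and HR recorded.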

[12] = test system: Canis familiaris; assay: Antihypertensive activity in renal hypertensive dogs and maximal fall in mean arterial blood pressure (MABP) was reported at a time duration of 3 hour after peroral administration of 0.3 mg/Kg.; assay type: functional, Canis lupus familiaris, Artery; summary of the method: as §2
[13] = test system: Canis familiaris; assay: Antihypertensive activity in renal hypertensive dogs and fall in heart rate(HR) was reported at a time duration of 0 hour after peroral administration of 0.1 mg/Kg.; assay type: functional, Canis lupus familiaris; summary of the method: as §2
[14] = test system: Canis familiaris; assay: Antihypertensive activity in renal hypertensive dogs and maximal fall in mean arterial blood pressure (MABP) was reported at a time duration of 0 hour after peroral administration of 0.2 mg/Kg.; assay type: functional, Canis lupus familiaris, Artery; summary of the method: as §2
[15] = test system: Canis familiaris; assay: Antihypertensive activity in renal hypertensive dogs and maximal fall in mean arterial blood pressure (MABP) was reported at a time duration of 0 hour after peroral administration of 1.0 mg/Kg.; assay type: functional, Canis lupus familiaris, Artery; summary of the method: as §2
[16] = test system: Canis familiaris; assay: Antihypertensive activity in renal hypertensive dogs and fall in heart rate(HR) was reported at a time duration of 0 hour after peroral administration of 0.2 mg/Kg.; assay type: functional, Canis lupus familiaris; summary of the method: as §2
[17] = test system: Canis familiaris; assay: Antihypertensive activity in renal hypertensive dogs and maximal fall in mean arterial blood pressure (MABP) was reported at a time duration of 5 hour after peroral administration of 1.0 mg/Kg.; assay type: functional, Canis lupus familiaris, Artery
Summary of the method: (§3)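 Chronic-phase two kidney-one clip Goldblatt renal hypertensive dogs from a standing colony, habituated to the procedure. Mean arterial pressure and heart rate taken by direct arterial puncture before dosing and again 1, 3 and 5 h after oral dosing; maximal fall recorded over the 6-h postdosing interval.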

[18] = test system: Rattus norvegicus; assay: Diuretic activity was determined expressed as volume of urine excreted in mL was reported at a dose of 100 mg/Kg; assay type: ADME, organism-based; conditions: in vivo; summary of the method: as §1
[19] = test system: Canis familiaris; assay: Antihypertensive activity in renal hypertensive dogs and fall in heart rate(HR) was reported at a time duration of 3 hour after peroral administration of 0.1 mg/kg; assay type: functional, Canis lupus familiaris; conditions: route oral; summary of the method: as §2
[20] = test system: Canis familiaris; assay: Antihypertensive activity in renal hypertensive dogs and fall in heart rate(HR) was reported at a time duration of 3 hour after peroral administration of 0.2 mg/Kg.; assay type: functional, Canis lupus familiaris; summary of the method: as §2
[21] = test system: Canis familiaris; assay: Antihypertensive activity in renal hypertensive dogs and maximal fall in mean arterial blood pressure (MABP) was reported at a time duration of 0 hour after peroral administration of 0.1 mg/Kg; assay type: functional, Canis lupus familiaris, Artery; summary of the method: as §2
[22] = test system: Canis familiaris; assay: Antihypertensive activity in renal hypertensive dogs and fall in heart rate(HR) was reported at a time duration of 1 hour after peroral administration of 0.1 mg/kg.; assay type: functional, Canis lupus familiaris; conditions: route oral; summary of the method: as §2
[23] = test system: Rattus norvegicus; assay: Antihypertensive activity in SH rats, and mean arterial blood pressure was reported at a dose of 100 mg/Kg; assay type: functional, Artery; summary of the method: as §1
[24] = test system: Canis familiaris; assay: Antihypertensive activity in renal hypertensive dogs and maximal fall in mean arterial blood pressure (MABP) was reported at a time duration of 5 hour after peroral administration of 0.3 mg/Kg; assay type: functional, Canis lupus familiaris, Artery; summary of the method: as §3
[25] = test system: Canis familiaris; assay: Antihypertensive activity in renal hypertensive dogs and fall in heart rate(HR) was reported at a time duration of 5 hour after peroral administration of 0.1 mg/Kg; assay type: functional, Canis lupus familiaris; summary of the method: as §2
[26] = test system: Canis familiaris; assay: Antihypertensive activity in renal hypertensive dogs and maximal fall in mean arterial blood pressure (MABP) was reported at a time duration of 3 hour after peroral administration of 1.0 mg/Kg.
[27] = test system: Canis familiaris; assay: Antihypertensive activity in renal hypertensive dogs and maximal fall in mean arterial blood pressure (MABP) was reported at a time duration of 3 hour after peroral administration of 0.2 mg/Kg.; assay type: functional, Canis lupus familiaris, Artery; summary of the method: as §2
[28] = test system: Canis familiaris; assay: Antihypertensive activity in renal hypertensive dogs and fall in heart rate(HR) was reported at a time duration of 1 hour after peroral administration of 0.3 mg/Kg.; assay type: functional, Canis lupus familiaris; summary of the method: as §2
[29] = test system: Canis familiaris; assay: Antihypertensive activity in renal hypertensive dogs and fall in heart rate(HR) was reported at a time duration of 5 hour after peroral administration of 1.0 mg/Kg.; assay type: functional, Canis lupus familiaris; summary of the method: as §2
[30] = test system: Canis familiaris; assay: Antihypertensive activity in renal hypertensive dogs and maximal fall in mean arterial blood pressure (MABP) was reported at a time duration of 1 hour after peroral administration of 0.1 mg/Kg.; assay type: functional, Canis lupus familiaris, Artery; summary of the method: as §2
[31] = test system: Canis familiaris; assay: Antihypertensive activity in renal hypertensive dogs and maximal fall in mean arterial blood pressure (MABP) was reported at a time duration of 5 hour after peroral administration of 0.2 mg/Kg.; assay type: functional, Canis lupus familiaris, Artery; summary of the method: as §2
[32] = test system: Canis familiaris; assay: Antihypertensive activity in renal hypertensive dogs and maximal fall in mean arterial blood pressure (MABP) was reported at a time duration of 0 hour after peroral administration of 0.3 mg/Kg.; assay type: functional, Canis lupus familiaris, Artery; summary of the method: as §2
[33] = test system: Canis familiaris; assay: Antihypertensive activity in renal hypertensive dogs and fall in heart rate(HR) was reported at a time duration of 1 hour after peroral administration of 0.2 mg/kg.; assay type: functional, Canis lupus familiaris; conditions: route oral; summary of the method: as §2
[34] = test system: Rattus norvegicus; assay: […] activity expressed as K(+) (potassium) excreted in milli equivalents was reported for a duration of 5 hours after administration of a dose of 100 mg/Kg.; assay type: ADME, organism-based, Urine; conditions: in vivo; summary of the method: as §1
[35] = test system: Canis familiaris; assay: Antihypertensive activity in renal hypertensive dogs and fall in heart rate(HR) was reported at a time duration of 5 hour after peroral administration of 0.2 mg/Kg.; assay type: functional, Canis lupus familiaris; summary of the method: as §2
[36] = test system: Canis familiaris; assay: Antihypertensive activity in renal hypertensive dogs and maximal fall in mean arterial blood pressure (MABP) was reported at a time duration of 1 hour after peroral administration of 0.2 mg/Kg.; assay type: functional, Canis lupus familiaris, Artery; summary of the method: as §2
[37] = test system: Canis familiaris; assay: Antihypertensive activity in renal hypertensive dogs and fall in heart rate(HR) was reported at a time duration of 3 hour after peroral administration of 1.0 mg/Kg.; assay type: functional, Canis lupus familiaris; summary of the method: as §2
[38] = test system: Canis familiaris; assay: Antihypertensive activity in renal hypertensive dogs and fall in heart rate(HR) was reported at a time duration of 0 hour after peroral administration of 0.3 mg/kg.; assay type: functional, Canis lupus familiaris; conditions: route oral; summary of the method: as §2
[39] = test system: Canis familiaris; assay: Antihypertensive activity in renal hypertensive dogs and fall in heart rate(HR) was reported at a time duration of 1 hour after peroral administration of 1.0 mg/Kg.; assay type: functional, Canis lupus familiaris; summary of the method: as §2
[40] = test system: Canis familiaris; assay: Antihypertensive activity in renal hypertensive dogs and maximal fall in mean arterial blood pressure (MABP) was reported at a time duration of 3 hour after peroral administration of 0.1 mg/Kg; assay type: functional, Canis lupus familiaris, Artery; summary of the method: as §2
[41] = test system: Canis familiaris; assay: Antihypertensive activity in renal hypertensive dogs and fall in heart rate(HR) was reported at a time duration of 5 hour after peroral administration of 0.3 mg/Kg.; assay type: functional, Canis lupus familiaris; summary of the method: as §2
[42] = test system: Rattus norvegicus; assay: Antihypertensive activity determined as heart rate in SH rats, was reported at a dose of 100 mg/Kg; assay type: functional; summary of the method: as §1
[43] = test system: Rattus norvegicus; assay: […] activity expressed as Na+(sodium) excreted in milli equivalents was reported for a duration of 5 hours after administration of a dose of 100 mg/Kg; assay type: ADME, organism-based, Urine; conditions: in vivo; summary of the method: as §1
[44] = test system: Canis familiaris; assay: Antihypertensive activity in renal hypertensive dogs and maximal fall in mean arterial blood pressure (MABP) was reported at a time duration of 1 hour after peroral administration of 1.0 mg/Kg.; assay type: functional, Canis lupus familiaris, Artery; summary of the method: as §2
[45] = test system: Canis familiaris; assay: Antihypertensive activity in renal hypertensive dogs and fall in heart rate(HR) was reported at a time duration of 3 hour after peroral administration of 0.3 mg/Kg.; assay type: functional, Canis lupus familiaris; summary of the method: as §2
[46] = test system: Canis familiaris; assay: Antihypertensive activity in renal hypertensive dogs and fall in heart rate(HR) was reported at a time duration of 0 hour after peroral administration of 1.0 mg/Kg.; assay type: functional, Canis lupus familiaris; summary of the method: as §2

- Diuretic activity [2]: 2.16 m equiv
- Diuretic activity [4]: 14.8 mL
- Diuretic activity [5]: 0.75 m equiv
- Diuretic activity [7]: 22.5 mL
- Diuretic activity [8]: 0.48 m equiv
- Diuretic activity [9]: 1.29 m equiv
SMILES: COc1cc(N(C)C)ccc1CNc1cc(Cl)c(/N=C/N(C)C)c(Cl)c1
- MABP [1]: 114 mmHg
- HR [3]: 450 beats min-1
- HR [6]: 270 beats min-1
- MABP [10]: 132 mmHg

- Diuretic activity [18]: 22.3 mL
- Diuretic activity [34]: 0.47 m equiv
- Diuretic activity [43]: 1.89 m equiv
SMILES: CN(C)/C=N/c1c(Cl)cc(NCc2ccc(N(C)C)cc2Cl)cc1Cl
- MABP [11]: 111 mmHg
- MABP [12]: 128 mmHg
- HR [13]: 120 bpm
- MABP [14]: 152 mmHg
- MABP [15]: 140 mmHg
- HR [16]: 79 bpm
- MABP [17]: 128 mmHg
- HR [19]: 96 bpm
- HR [20]: 58 bpm
- MABP [21]: 146 mmHg
- HR [22]: 100 bpm
- MABP [23]: 116 mmHg
- MABP [24]: 132 mmHg
- HR [25]: 113 bpm
- MABP [26]: 114 mmHg
- MABP [27]: 129 mmHg
- HR [28]: 60 bpm
- HR [29]: 66 bpm
- MABP [30]: 126 mmHg
- MABP [31]: 147 mmHg
- MABP [32]: 148 mmHg
- HR [33]: 56 bpm
- HR [35]: 65 bpm
- MABP [36]: 123 mmHg
- HR [37]: 47 bpm
- HR [38]: 94 bpm
- HR [39]: 60 bpm
- MABP [40]: 135 mmHg and 144 mmHg
- HR [41]: 60 bpm
- HR [42]: 310 beats min-1
- MABP [44]: 108 mmHg
- HR [45]: 63 bpm
- HR [46]: 110 bpm
